≈ marks a conversion by molar mass, not a printed value.
How the values were obtained:
Candida tropicalis [1] = assay: Antifungal activity against Candida tropicalis ATCC 750 after 24 to 36 hrs by broth microdilution method; assay type: functional, organism-based
How it was run: (§1)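 CLSI broth microdilution against yeasts (M27-A3) and filamentous fungi (M38-A2). Read-outs: IC50 (concentration giving 50% growth inhibition), MIC, and MFC (minimum fungicidal concentration), all in μg/mL. Assay done twice in triplicate.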

Candida tropicalis [2] = assay: Antifungal activity against Candida tropicalis ATCC 750 after 72 hrs by broth microdilution method; assay type: functional; details: ATCC 750, 72 h; how it was run: as §1
[3] = Toxicity in human RBC assessed as hemolysis upto 128 ug/ml; assay type: cell-based; details: erythrocyte
Candida albicans [4] = assay: Antifungal activity against Candida albicans ATCC 10231 after 24 to 36 hrs by broth microdilution method; assay type: functional, organism-based; how it was run: as §1
Aspergillus niger [5] = assay: Antifungal activity against Aspergillus niger ATCC 10578 after 48 hrs by broth microdilution method; assay type: functional, organism-based; details: ATCC 10578, 48 h; how it was run: as §1
Aspergillus niger [6] = assay: Antifungal activity against Aspergillus niger ATCC 10578 after 72 hrs by broth microdilution method; assay type: functional; details: ATCC 10578, 72 h; how it was run: as §1
Candida albicans [7] = assay: Antifungal activity against Candida albicans ATCC 24433 after 72 hrs by broth microdilution method; assay type: functional; details: ATCC 24433, 72 h; how it was run: as §1
Nakaseomyces glabratus [8] = assay: Antifungal activity against Candida glabrata NCYC 388 after 72 hrs by broth microdilution method; assay type: functional; details: NCYC 388, 72 h; how it was run: as §1
Cryptococcus neoformans [9] = assay: Antifungal activity against Cryptococcus neoformans ATCC 34664 after 24 to 36 hrs by broth microdilution method; assay type: functional, organism-based; how it was run: as §1
Candida albicans [10] = assay: Antifungal activity against Candida albicans ATCC 24433 after 24 to 36 hrs by broth microdilution method; assay type: functional, organism-based; how it was run: as §1
Nakaseomyces glabratus [11] = assay: Antifungal activity against Candida glabrata NCYC 388 after 24 to 36 hrs by broth microdilution method; assay type: functional, organism-based; how it was run: as §1
Candida albicans [12] = assay: Antifungal activity against Candida albicans ATCC 10231 after 72 hrs by broth microdilution method; assay type: functional; details: ATCC 10231, 72 h; how it was run: as §1
Cryptococcus neoformans [13] = assay: Antifungal activity against Cryptococcus neoformans ATCC 34664 after 72 hrs by broth microdilution method; assay type: functional; details: ATCC 34664, 72 h; how it was run: as §1
[14] = Toxicity in human RBC assessed as partial hemolysis at 256 ug/ml; assay type: cell-based; details: erythrocyte
[15] = Metabolic stability in human liver microsomes after 30 mins by LC-MS/MS analysis; assay type: ADME; details: read-out: Stability
How it was run: (§2)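 Test compounds were incubated 30 min with liver microsomes (human or mouse, per line), and values are reported as % metabolic stability after 30 min.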

[16] = Metabolic stability in mouse liver microsomes after 30 mins by LC-MS/MS analysis; assay type: ADME; details: read-out: Stability; how it was run: as §2

Row | SMILES | IC50 (Candida tropicalis [1]) [µg/mL] | MIC (Candida tropicalis [1]) [µg/mL] | MFC (Candida tropicalis [2]) [µg/mL] | Activity [3] | IC50 (Candida albicans [4]) [µg/mL] | MIC (Candida albicans [4]) [µg/mL] | IC50 (Aspergillus niger [5]) [µg/mL] | MIC (Aspergillus niger [5]) [µg/mL] | MFC (Aspergillus niger [6]) [µg/mL] | MFC (Candida albicans [7]) [µg/mL] | MFC (Nakaseomyces glabratus [8]) [µg/mL] | IC50 (Cryptococcus neoformans [9]) [µg/mL] | MIC (Cryptococcus neoformans [9]) [µg/mL] | IC50 (Candida albicans [10]) [µg/mL] | MIC (Candida albicans [10]) [µg/mL] | IC50 (Nakaseomyces glabratus [11]) [µg/mL] | MIC (Nakaseomyces glabratus [11]) [µg/mL] | MFC (Candida albicans [12]) [µg/mL] | MFC (Cryptococcus neoformans [13]) [µg/mL] | other results
1 | CC(Cc1ccc([Si](C)(C)C)cc1)CN1CCSCC1 (stereo not drawn) | 0.25 (≈ 0.813 µM) | 2 (≈ 6.5 µM) | > 256 | Non-toxic | 0.5 (≈ 1.63 µM) | 1 (≈ 3.25 µM) | 1 (≈ 3.25 µM) | 2 (≈ 6.5 µM) | > 256 | 8 (≈ 26 µM) | 8 (≈ 26 µM) | 0.8 (≈ 2.6 µM) | 2 (≈ 6.5 µM) | 0.245 (≈ 0.797 µM) | 1 (≈ 3.25 µM) | 0.25 (≈ 0.813 µM) | 0.5 (≈ 1.63 µM) | 2 (≈ 6.5 µM) | 64 (≈ 208 µM) | –
2 | CC(CNC1CCN(C)CC1)Cc1ccc([Si](C)(C)C)cc1 (stereo not drawn) | 1.5 (≈ 4.71 µM) | 64 (≈ 201 µM) | 256 (≈ 804 µM) | Non-toxic | 1.59 (≈ 4.99 µM) | 2 (≈ 6.28 µM) | 4.5 (≈ 14.1 µM) | 8 (≈ 25.1 µM) | > 256 | 8 (≈ 25.1 µM) | 16 (≈ 50.2 µM) | 6.9 (≈ 21.7 µM) | 16 (≈ 50.2 µM) | 5.13 (≈ 16.1 µM) | 8 (≈ 25.1 µM) | 5.92 (≈ 18.6 µM) | 8 (≈ 25.1 µM) | 2 (≈ 6.28 µM) | 16 (≈ 50.2 µM) | Activity [14]: Toxic
3 | CC(Cc1ccc([Si](C)(C)C)cc1)CN1CCCCC1 (stereo not drawn) | 1 (≈ 3.45 µM) | 4 (≈ 13.8 µM) | 64 (≈ 221 µM) | Non-toxic | 0.11 (≈ 0.38 µM) | 0.25 (≈ 0.863 µM) | 41.2 (≈ 142 µM) | 64 (≈ 221 µM) | 128 (≈ 442 µM) | 2 (≈ 6.91 µM) | 8 (≈ 27.6 µM) | 0.0625 (≈ 0.216 µM) | 0.125 (≈ 0.432 µM) | 0.12 (≈ 0.414 µM) | 0.25 (≈ 0.863 µM) | 0.035 (≈ 0.121 µM) | 0.125 (≈ 0.432 µM) | 32 (≈ 111 µM) | 8 (≈ 27.6 µM) | –
4 | CC(Cc1ccc([Si](C)(C)C)cc1)CN1CCCC1 (stereo not drawn) | 2.76 (≈ 10 µM) | 16 (≈ 58.1 µM) | 128 (≈ 465 µM) | – | 0.31 (≈ 1.13 µM) | 0.5 (≈ 1.81 µM) | 50.1 (≈ 182 µM) | 64 (≈ 232 µM) | 256 (≈ 929 µM) | 8 (≈ 29 µM) | 32 (≈ 116 µM) | 0.25 (≈ 0.907 µM) | 1 (≈ 3.63 µM) | 0.97 (≈ 3.52 µM) | 2 (≈ 7.26 µM) | 0.319 (≈ 1.16 µM) | 1 (≈ 3.63 µM) | 2 (≈ 7.26 µM) | 4 (≈ 14.5 µM) | –
5 | CC(Cc1ccc(C(C)(C)C)cc1)CN1CC[Si](C)(C)CC1 (stereo not drawn) | 16 (≈ 50.4 µM) | 64 (≈ 202 µM) | 64 (≈ 202 µM) | Non-toxic | 0.31 (≈ 0.976 µM) | 0.5 (≈ 1.57 µM) | 13.8 (≈ 43.5 µM) | 32 (≈ 101 µM) | 64 (≈ 202 µM) | 8 (≈ 25.2 µM) | 8 (≈ 25.2 µM) | 0.875 (≈ 2.76 µM) | 2 (≈ 6.3 µM) | 1.85 (≈ 5.83 µM) | 4 (≈ 12.6 µM) | 1.52 (≈ 4.79 µM) | 4 (≈ 12.6 µM) | 0.5 (≈ 1.57 µM) | 4 (≈ 12.6 µM) | –
6 | CC(Cc1ccc(C(C)(C)C)cc1)CN1CCCCC1 (stereo not drawn) [FENPROPIDIN] | 0.125 (≈ 0.457 µM) | 4 (≈ 14.6 µM) | 256 (≈ 936 µM) | Non-toxic | 0.27 (≈ 0.987 µM) | 1 (≈ 3.66 µM) | 16 (≈ 58.5 µM) | 32 (≈ 117 µM) | 128 (≈ 468 µM) | 0.5 (≈ 1.83 µM) | 16 (≈ 58.5 µM) | 0.22 (≈ 0.804 µM) | 1 (≈ 3.66 µM) | 0.19 (≈ 0.695 µM) | 0.25 (≈ 0.914 µM) | 0.1 (≈ 0.366 µM) | 0.5 (≈ 1.83 µM) | 2 (≈ 7.31 µM) | 32 (≈ 117 µM) | remaining at 0.5 h [15]: 34.4%; remaining at 0.5 h [16]: 1.1%
7 | CC(Cc1ccc(C(C)(C)C)cc1)CN1C[C@@H](C)O[C@@H](C)C1 (stereo partly drawn) [FENPROPIMORPH] | 0.125 (≈ 0.412 µM) | 2 (≈ 6.59 µM) | > 256 | Non-toxic | 0.833 (≈ 2.74 µM) | 2 (≈ 6.59 µM) | 1 (≈ 3.3 µM) | 4 (≈ 13.2 µM) | > 256 | 4 (≈ 13.2 µM) | 128 (≈ 422 µM) | 0.25 (≈ 0.824 µM) | 1 (≈ 3.3 µM) | 0.21 (≈ 0.692 µM) | 0.5 (≈ 1.65 µM) | 0.25 (≈ 0.824 µM) | 1 (≈ 3.3 µM) | 2 (≈ 6.59 µM) | 64 (≈ 211 µM) | –
8 | OC(Cn1cncn1)(Cn1cncn1)c1ccc(F)cc1F [FLUCONAZOLE] | 64 (≈ 209 µM) | > 256 | > 256 | – | 4.21 (≈ 13.7 µM) | 8 (≈ 26.1 µM) | > 256 | > 256 | > 256 | 4 (≈ 13.1 µM) | > 256 | 4.6 (≈ 15 µM) | 32 (≈ 104 µM) | 0.73 (≈ 2.38 µM) | 2 (≈ 6.53 µM) | 16 (≈ 52.2 µM) | 128 (≈ 418 µM) | 16 (≈ 52.2 µM) | > 256 | –
